Results as given in ChEMBL document CHEMBL1165943, “Design and synthesis of new anticancer pyrimidines with multiple-kinase inhibitory effect” (Bioorg Med Chem, 2010).
Activity calls are given as the source filed them. The calls are words filed in the database; no cut-off is given here.

Experiments:
UACC-257 = assay: Cytotoxicity against human UACC257 cells assessed as cell growth at 0.01 uM after 48 hrs by sulforhodamine B assay; format: functional; conditions: UACC-257, 48 h, read-out: Activity
[1] = target: Protein-tyrosine kinase 2-beta (Homo sapiens) (UniProt Q14289); assay: Inhibition of PTK2B at 10 uM by HotSpot assay
SK-OV-3 [2] = assay: Cytotoxicity against human SKOV3 cells assessed as cell growth at 0.01 uM after 48 hrs by sulforhodamine B assay; format: functional; conditions: SK-OV-3, 48 h, read-out: Activity
SF-268 [3] = assay: Cytotoxicity against human SF268 cells assessed as cell growth at 0.001 uM after 48 hrs by sulforhodamine B assay; format: functional; conditions: SF-268, 48 h, read-out: Activity
NCI-H522 [4] = assay: Cytotoxicity against human NCI-H522 cells assessed as cell growth at 100 nM after 48 hrs by sulforhodamine B assay; format: functional; conditions: NCI-H522, 48 h, read-out: Activity
[5] = target: Macrophage colony-stimulating factor 1 receptor (Homo sapiens) (UniProt P07333); assay: Inhibition of FMS at 10 uM by HotSpot assay
[6] = target: Vascular endothelial growth factor receptor 2 (Homo sapiens) (UniProt P35968); assay: Inhibition of KDR at 10 uM by HotSpot assay
Malme-3M = assay: Growth inhibition of human MALME-3M cells after 48 hrs by sulforhodamine B assay; format: functional, cell-based
Procedure, shortened: (§1)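 Cells grown in RPMI 1640 with 5% FBS and 2 mM L-glutamine, seeded at 5,000–40,000 cells/well according to doubling time. After 24 h, time-zero plates are TCA-fixed. Five concentrations (10-fold or ½log dilutions, DMSO stocks) are applied for 48 h at 37 °C, 5% CO₂. Cells are TCA-fixed, SRB-stained and read at 515 nm. IC₅₀ is taken from [(Ti−Tz)/(C−Tz)]×100 = 50.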

SK-OV-3 [7] = assay: Growth inhibition of human SKOV3 cells after 48 hrs by sulforhodamine B assay; format: functional, cell-based; conditions: SK-OV-3, 48 h; procedure, shortened: as §1
OVCAR-8 = assay: Cytotoxicity against human OVCAR8 cells assessed as cell growth at 1 uM after 48 hrs by sulforhodamine B assay; format: functional; conditions: OVCAR-8, 48 h, read-out: Activity
[8] = Cytotoxicity against human Hs 578T cells assessed as cell growth at 100 nM after 48 hrs by sulforhodamine B assay; format: functional; conditions: read-out: Activity
SF-268 [9] = assay: Cytotoxicity against human SF268 cells assessed as cell growth at 10 uM after 48 hrs by sulforhodamine B assay; format: functional; conditions: SF-268, 48 h, read-out: Activity
HT-29 = assay: Growth inhibition of human HT-29 cells after 48 hrs by sulforhodamine B assay; format: functional, cell-based; conditions: HT-29, 48 h; for CC50: read-out: LC50 (the source's name); procedure, shortened: as §1
SW-620 = assay: Growth inhibition of human SW620 cells after 48 hrs by sulforhodamine B assay; format: functional, cell-based; conditions: SW-620, 48 h; for CC50: read-out: LC50 (the source's name); procedure, shortened: as §1
SN12C [10] = assay: Cytotoxicity against human SN12C cells assessed as cell growth at 0.01 uM after 48 hrs by sulforhodamine B assay; format: functional; conditions: read-out: Activity
SF-268 [11] = assay: Cytotoxicity against human SF268 cells assessed as cell growth at 0.01 uM after 48 hrs by sulforhodamine B assay; format: functional; conditions: SF-268, 48 h, read-out: Activity
A549 = assay: Growth inhibition of human A549 cells after 48 hrs by sulforhodamine B assay; format: functional, cell-based; conditions: A549, 48 h; for CC50: read-out: LC50 (the source's name)
Procedure, shortened: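 Five-dose SRB assay. Cells in RPMI 1640 with 5% FBS and 2 mM L-glutamine were seeded at 5,000–40,000 cells/well, with a TCA-fixed time-zero plate (Tz) taken at 24 h. Compound stocks were in DMSO, serially diluted 10-fold or ½-log to five concentrations, and incubated 48 h at 37 °C. Plates were stained with SRB and read at 515 nm. IC₅₀ was taken where [(Ti−Tz)/(C−Tz)]×100 = 50.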

EKVX = assay: Cytotoxicity against human EKVX cells assessed as cell growth at 0.001 uM after 48 hrs by sulforhodamine B assay; format: functional; conditions: read-out: Activity
SN12C [12] = assay: Growth inhibition of human SN12C cells after 48 hrs by sulforhodamine B assay; format: functional, cell-based; conditions: for CC50: read-out: LC50 (the source's name); procedure, shortened: as §1
HOP-62 = assay: Growth inhibition of human HOP62 cells after 48 hrs by sulforhodamine B assay; format: functional, cell-based; conditions: HOP-62, 48 h; for CC50: read-out: LC50 (the source's name); procedure, shortened: as §1
[13] = target: Inhibitor of nuclear factor kappa-B kinase subunit beta (Homo sapiens) (UniProt O14920); assay: Inhibition of IKK-beta at 10 uM by HotSpot assay
NCI-H522 [14] = assay: Cytotoxicity against human NCI-H522 cells assessed as cell growth at 10 uM after 48 hrs by sulforhodamine B assay; format: functional; conditions: NCI-H522, 48 h, read-out: Activity
[15] = target: Tyrosine-protein kinase Lck (Homo sapiens) (UniProt P06239); assay: Inhibition of LCK at 10 uM by HotSpot assay
BT-549 = assay: Cytotoxicity against human BT549 cells assessed as cell growth at 10 uM after 48 hrs by sulforhodamine B assay; format: functional; conditions: BT-549, 48 h, read-out: Activity
Procedure, shortened: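 Cells grown in RPMI 1640 with 5% FBS and 2 mM L-glutamine, seeded at 5,000–40,000 cells/well by doubling time. Time-zero plates TCA-fixed after 24 h. Five concentrations (10-fold or half-log dilutions from DMSO stock) added; 48 h at 37 °C, 5% CO2. Cold TCA fixation (final 10%, 60 min, 4 °C), 0.4% SRB stain, dye solubilized in 10 mM trizma base, A515.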

[16] = target: Proto-oncogene tyrosine-protein kinase ROS (Homo sapiens) (UniProt P08922); assay: Inhibition of ROS at 10 uM by HotSpot assay
RXF 393 [17] = assay: Cytotoxicity against human RXF393 cells assessed as cell growth at 0.01 uM after 48 hrs by sulforhodamine B assay; format: functional; conditions: RXF 393, 48 h, read-out: Activity
RXF 393 [18] = assay: Cytotoxicity against human RXF393 cells assessed as cell growth at 10 uM after 48 hrs by sulforhodamine B assay; format: functional; conditions: RXF 393, 48 h, read-out: Activity
SK-MEL-28 [19] = assay: Cytotoxicity against human SK-MEL-28 cells assessed as cell growth at 10 uM after 48 hrs by sulforhodamine B assay; format: functional; conditions: SK-MEL-28, 48 h, read-out: Activity
SK-MEL-28 [20] = assay: Cytotoxicity against human SK-MEL-28 cells assessed as cell growth at 0.001 uM after 48 hrs by sulforhodamine B assay; format: functional; conditions: SK-MEL-28, 48 h, read-out: Activity
CCRF-CEM = assay: Cytotoxicity against human CCRF-CEM cells assessed as cell growth at 100 nM after 48 hrs by sulforhodamine B assay; format: functional; conditions: read-out: Activity

Chain of Macrophage colony-stimulating factor 1 receptor (Homo sapiens) (P07333 whole entry): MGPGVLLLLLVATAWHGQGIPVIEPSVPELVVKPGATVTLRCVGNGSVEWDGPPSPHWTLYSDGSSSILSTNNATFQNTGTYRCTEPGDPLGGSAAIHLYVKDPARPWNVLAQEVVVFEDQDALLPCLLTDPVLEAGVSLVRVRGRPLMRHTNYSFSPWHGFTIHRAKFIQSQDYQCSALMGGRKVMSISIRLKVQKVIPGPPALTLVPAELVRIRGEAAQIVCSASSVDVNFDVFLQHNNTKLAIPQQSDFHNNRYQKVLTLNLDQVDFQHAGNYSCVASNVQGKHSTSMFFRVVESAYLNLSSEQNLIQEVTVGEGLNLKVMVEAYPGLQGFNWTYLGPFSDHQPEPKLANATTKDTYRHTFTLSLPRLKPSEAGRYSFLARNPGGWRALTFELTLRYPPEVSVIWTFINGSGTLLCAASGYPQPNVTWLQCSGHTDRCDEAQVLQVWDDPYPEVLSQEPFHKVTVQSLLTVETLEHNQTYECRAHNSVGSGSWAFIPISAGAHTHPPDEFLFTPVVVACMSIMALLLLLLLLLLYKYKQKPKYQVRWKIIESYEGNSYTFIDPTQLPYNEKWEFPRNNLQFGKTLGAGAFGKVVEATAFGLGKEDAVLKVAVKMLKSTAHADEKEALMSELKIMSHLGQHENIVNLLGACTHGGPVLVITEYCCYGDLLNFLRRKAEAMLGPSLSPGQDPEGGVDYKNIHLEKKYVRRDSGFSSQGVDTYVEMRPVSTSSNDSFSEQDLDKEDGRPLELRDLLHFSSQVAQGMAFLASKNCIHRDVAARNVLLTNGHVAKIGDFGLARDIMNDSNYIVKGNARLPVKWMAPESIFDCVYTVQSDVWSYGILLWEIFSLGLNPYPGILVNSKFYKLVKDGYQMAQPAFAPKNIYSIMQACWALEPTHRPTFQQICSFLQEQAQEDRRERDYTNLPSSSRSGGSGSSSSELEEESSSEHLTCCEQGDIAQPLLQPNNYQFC
Chain of Proto-oncogene tyrosine-protein kinase ROS (Homo sapiens) (P08922 whole entry): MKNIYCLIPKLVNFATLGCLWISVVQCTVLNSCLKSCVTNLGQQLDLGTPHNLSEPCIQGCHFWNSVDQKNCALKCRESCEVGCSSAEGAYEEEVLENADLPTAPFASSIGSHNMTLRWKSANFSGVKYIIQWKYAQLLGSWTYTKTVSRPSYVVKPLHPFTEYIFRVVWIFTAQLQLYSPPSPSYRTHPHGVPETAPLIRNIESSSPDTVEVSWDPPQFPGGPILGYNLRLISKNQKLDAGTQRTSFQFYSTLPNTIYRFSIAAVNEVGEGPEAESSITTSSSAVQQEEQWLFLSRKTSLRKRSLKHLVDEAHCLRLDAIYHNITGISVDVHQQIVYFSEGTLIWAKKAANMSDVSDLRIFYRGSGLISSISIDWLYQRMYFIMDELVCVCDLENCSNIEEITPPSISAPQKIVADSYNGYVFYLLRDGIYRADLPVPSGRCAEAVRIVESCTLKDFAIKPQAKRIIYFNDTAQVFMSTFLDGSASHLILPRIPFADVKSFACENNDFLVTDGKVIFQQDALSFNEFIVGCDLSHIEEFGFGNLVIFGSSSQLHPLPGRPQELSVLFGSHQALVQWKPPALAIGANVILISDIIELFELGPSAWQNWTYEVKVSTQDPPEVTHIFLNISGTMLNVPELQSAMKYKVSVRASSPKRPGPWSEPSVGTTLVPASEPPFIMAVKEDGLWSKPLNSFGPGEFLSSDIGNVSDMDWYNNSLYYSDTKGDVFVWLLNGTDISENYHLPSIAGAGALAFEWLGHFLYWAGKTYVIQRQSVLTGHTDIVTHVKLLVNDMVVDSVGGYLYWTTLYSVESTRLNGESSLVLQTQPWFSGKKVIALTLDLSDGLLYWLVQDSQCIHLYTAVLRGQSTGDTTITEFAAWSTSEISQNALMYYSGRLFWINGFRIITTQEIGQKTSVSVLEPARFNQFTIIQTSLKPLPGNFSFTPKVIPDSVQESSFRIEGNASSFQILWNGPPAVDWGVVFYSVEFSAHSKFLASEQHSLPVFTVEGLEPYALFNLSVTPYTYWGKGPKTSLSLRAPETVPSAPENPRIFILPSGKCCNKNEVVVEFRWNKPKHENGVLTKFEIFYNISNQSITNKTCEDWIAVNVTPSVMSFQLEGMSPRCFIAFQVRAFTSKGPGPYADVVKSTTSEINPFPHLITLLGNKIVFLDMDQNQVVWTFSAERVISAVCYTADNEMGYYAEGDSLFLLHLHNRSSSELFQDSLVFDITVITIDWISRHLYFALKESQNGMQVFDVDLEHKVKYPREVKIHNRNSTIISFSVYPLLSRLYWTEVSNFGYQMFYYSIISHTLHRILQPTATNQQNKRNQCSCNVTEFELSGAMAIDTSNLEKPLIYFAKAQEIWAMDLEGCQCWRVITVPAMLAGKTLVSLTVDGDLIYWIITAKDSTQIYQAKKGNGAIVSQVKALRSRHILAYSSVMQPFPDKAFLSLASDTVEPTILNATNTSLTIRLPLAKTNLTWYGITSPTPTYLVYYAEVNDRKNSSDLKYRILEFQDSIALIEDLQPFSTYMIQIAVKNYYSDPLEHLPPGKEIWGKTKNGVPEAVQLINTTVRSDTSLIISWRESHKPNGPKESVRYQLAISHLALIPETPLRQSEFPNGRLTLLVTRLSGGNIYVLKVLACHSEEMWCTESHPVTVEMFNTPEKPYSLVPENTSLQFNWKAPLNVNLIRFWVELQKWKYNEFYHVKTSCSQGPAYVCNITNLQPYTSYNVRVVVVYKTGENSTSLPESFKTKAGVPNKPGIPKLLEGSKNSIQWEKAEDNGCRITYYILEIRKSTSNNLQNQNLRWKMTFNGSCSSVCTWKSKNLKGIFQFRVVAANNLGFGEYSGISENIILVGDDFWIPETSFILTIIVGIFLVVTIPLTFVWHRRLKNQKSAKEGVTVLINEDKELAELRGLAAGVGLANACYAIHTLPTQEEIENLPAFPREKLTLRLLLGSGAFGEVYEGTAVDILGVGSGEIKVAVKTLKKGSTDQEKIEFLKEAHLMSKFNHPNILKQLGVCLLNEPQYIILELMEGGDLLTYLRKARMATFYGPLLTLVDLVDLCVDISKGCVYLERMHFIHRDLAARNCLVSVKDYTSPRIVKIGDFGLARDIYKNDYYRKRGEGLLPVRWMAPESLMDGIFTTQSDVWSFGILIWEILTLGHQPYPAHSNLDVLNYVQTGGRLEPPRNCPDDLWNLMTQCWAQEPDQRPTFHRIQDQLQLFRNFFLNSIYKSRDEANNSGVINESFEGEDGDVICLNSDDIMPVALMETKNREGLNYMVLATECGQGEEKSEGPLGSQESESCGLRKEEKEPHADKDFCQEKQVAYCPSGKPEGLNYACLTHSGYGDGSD
Chain of Vascular endothelial growth factor receptor 2 (Homo sapiens) (P35968 whole entry): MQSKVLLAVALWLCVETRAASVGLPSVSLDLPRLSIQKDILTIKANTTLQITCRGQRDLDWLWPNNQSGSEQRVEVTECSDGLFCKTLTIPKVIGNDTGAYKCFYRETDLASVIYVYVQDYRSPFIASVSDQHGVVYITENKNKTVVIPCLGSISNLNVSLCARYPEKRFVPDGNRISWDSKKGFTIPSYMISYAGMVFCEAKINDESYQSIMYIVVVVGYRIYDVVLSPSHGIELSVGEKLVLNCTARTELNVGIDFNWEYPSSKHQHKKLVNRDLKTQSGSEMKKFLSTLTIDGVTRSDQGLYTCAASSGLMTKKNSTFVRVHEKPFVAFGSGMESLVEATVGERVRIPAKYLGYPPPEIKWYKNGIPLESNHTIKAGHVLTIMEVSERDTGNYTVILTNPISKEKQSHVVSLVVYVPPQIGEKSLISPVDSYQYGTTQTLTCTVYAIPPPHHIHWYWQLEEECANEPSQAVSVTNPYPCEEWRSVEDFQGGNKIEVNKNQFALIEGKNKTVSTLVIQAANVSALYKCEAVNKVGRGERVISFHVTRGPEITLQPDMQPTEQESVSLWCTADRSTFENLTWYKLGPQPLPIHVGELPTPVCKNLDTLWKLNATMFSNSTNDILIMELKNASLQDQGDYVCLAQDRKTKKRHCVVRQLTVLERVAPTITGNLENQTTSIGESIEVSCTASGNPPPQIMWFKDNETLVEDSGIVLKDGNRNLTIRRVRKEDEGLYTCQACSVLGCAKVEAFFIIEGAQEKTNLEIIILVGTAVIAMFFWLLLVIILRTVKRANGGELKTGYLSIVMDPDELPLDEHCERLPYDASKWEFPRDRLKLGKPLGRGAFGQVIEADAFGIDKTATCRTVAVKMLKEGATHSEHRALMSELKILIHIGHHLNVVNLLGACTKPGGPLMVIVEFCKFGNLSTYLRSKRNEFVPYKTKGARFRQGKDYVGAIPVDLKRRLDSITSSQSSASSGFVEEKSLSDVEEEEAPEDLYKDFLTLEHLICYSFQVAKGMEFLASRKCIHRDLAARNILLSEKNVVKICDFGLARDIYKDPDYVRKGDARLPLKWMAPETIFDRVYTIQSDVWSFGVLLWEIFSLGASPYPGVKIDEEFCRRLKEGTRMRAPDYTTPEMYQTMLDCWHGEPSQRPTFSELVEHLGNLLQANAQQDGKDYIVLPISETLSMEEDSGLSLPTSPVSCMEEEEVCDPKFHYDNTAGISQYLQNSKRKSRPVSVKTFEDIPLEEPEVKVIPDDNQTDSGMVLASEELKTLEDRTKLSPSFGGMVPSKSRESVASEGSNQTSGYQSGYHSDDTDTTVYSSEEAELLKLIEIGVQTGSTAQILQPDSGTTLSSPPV

## CC(=O)Nc1cccc(-c2ccc(-c3ccnc(NC(=O)Nc4cc(C(F)(F)F)cc(C(F)(F)F)c4)n3)cn2)c1.Cl
UACC-257
  growth at 0.01 µM: 96%
[1]
  inhibition: < 50%
SK-OV-3 [2]
  growth at 0.01 µM: 98%
SF-268 [3]
  growth at 0.001 µM: 95%
NCI-H522 [4]
  growth at 0.1 µM: 72%
[5]
  inhibition: < 50%
[6]
  inhibition: 50%
Malme-3M
  LC50: inactive
Malme-3M; Homo sapiens, Malme-3M, 48 h
  GI50: 2.01 µM
  TGI: 4.48 µM
Malme-3M; Homo sapiens, Malme-3M, 48 h, read-out: IC50
  IC50: 2.01 µM
SK-OV-3 [7]
  GI50: 13.1 µM
  IC50: 13.1 µM
  LC50 (concentration giving 50% net cell kill): 78.8 µM
  TGI: 32.2 µM
OVCAR-8
  growth at 1 µM: -25%
[8]
  growth at 0.1 µM: 97%
SF-268 [9]
  growth at 10 µM: -50%
HT-29
  GI50: 3 µM
  IC50: 3 µM
  TGI: 8.74 µM
  CC50: 57.6 µM
SW-620
  GI50: 2.3 µM
  IC50: 2.3 µM
  TGI: 5.59 µM
  CC50: > 100 µM
SN12C [10]
  growth at 0.01 µM: 96%
SF-268 [11]
  growth at 0.01 µM: 95%
A549
  GI50: 1.48 µM
  IC50: 1.48 µM
  TGI: 12.6 µM
  CC50: 41.9 µM
EKVX
  growth at 0.001 µM: 90%
SN12C [12]
  GI50: 9.29 µM
  IC50: 9.29 µM
  TGI: 23.8 µM
  CC50: 57.7 µM
HOP-62
  GI50: 4.88 µM
  IC50: 4.88 µM
  TGI: 26.8 µM
  CC50: > 100 µM
[13]
  inhibition: < 50%
NCI-H522 [14]
  growth at 10 µM: -73%
[15]
  inhibition: 70%
BT-549
  growth at 10 µM: -97%
[16]
  inhibition: < 50%

## CC(=O)c1ccccc1-c1ccc(-c2ccnc(NC(=O)Nc3cc(N4CCOCC4)cc(C(F)(F)F)c3)n2)cn1
UACC-257
  growth at 0.01 µM: 79%
SK-OV-3 [2]
  growth at 0.01 µM: 113%
SF-268 [3]
  growth at 0.001 µM: 103%
RXF 393 [17]
  growth at 0.01 µM: 108%
NCI-H522 [4]
  growth at 0.1 µM: 101%
RXF 393 [18]
  growth at 10 µM: -16%
Malme-3M; Homo sapiens, Malme-3M, 48 h
  TGI: > 100 µM
Malme-3M; Homo sapiens, Malme-3M, 48 h, read-out: LC50 (the source's name)
  CC50: > 100 µM
Malme-3M; malme-3m
  IC50: Not Active
SK-OV-3 [7]
  GI50: > 100 µM
  IC50: 9.42 µM
  LC50 (concentration giving 50% net cell kill): > 100 µM
  TGI: > 100 µM
OVCAR-8
  growth at 1 µM: 41%
[8]
  growth at 0.1 µM: 77%
SF-268 [9]
  growth at 10 µM: 44%
HT-29
  GI50: > 100 µM
  IC50: > 100 µM
  TGI: > 100 µM
  CC50: > 100 µM
SK-MEL-28 [19]
  growth at 10 µM: 93%
SW-620
  GI50: > 100 µM
  IC50: > 100 µM
  TGI: > 100 µM
  CC50: > 100 µM
SN12C [10]
  growth at 0.01 µM: 88%
SF-268 [11]
  growth at 0.01 µM: 90%
A549
  GI50: > 100 µM
  IC50: > 100 µM
  TGI: > 100 µM
  CC50: > 100 µM
EKVX
  growth at 0.001 µM: 95%
SN12C [12]
  GI50: 1.27 µM
  IC50: > 100 µM
  TGI: > 100 µM
  CC50: > 100 µM
HOP-62
  GI50: > 100 µM
  IC50: 4.29 µM
  TGI: > 100 µM
  CC50: > 100 µM
NCI-H522 [14]
  growth at 10 µM: 40%
SK-MEL-28 [20]
  growth at 0.001 µM: 100%
CCRF-CEM
  growth at 0.1 µM: 87%
BT-549
  growth at 10 µM: 46%
